Results taken from ChEMBL document CHEMBL1147854, “Synthesis and biological properties of 4-(3H)-quinazolone derivatives” (2007).
Calls of active or inactive are those of the source. The calls are words filed in the database; no cut-off is given here.

Legend:
[1] = system: Klebsiella pneumoniae; test: Antibacterial activity against Klebsiella pneumoniae at 10 ug/ml after 24 hrs by disk diffusion method; format: functional; settings: read-out: IZ
Summary of the method: (§1)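 Disk diffusion on filter-paper discs impregnated with DMSO solutions of test compound; filtered if turbid. Inhibition zones around dried discs measured after 24 h. Triplicate samples. Tetracycline control (20 mg/ml).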

[2] = system: Aspergillus flavus; test: Antifungal activity against Aspergillus flavus at 100 ug/ml by agar plate method; format: functional
Summary of the method: (§2)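 1 ml of test compound in DMSO (diluted to required level, filtered if turbid) mixed into 20–25 ml molten potato dextrose agar. After setting, plates were inoculated with fungal isolate and kept at 27 °C for seven days. Percent inhibition of fungal zone then recorded. Amphotericin control (7.5 mg/ml).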

[3] = system: Aspergillus flavus; test: Antifungal activity against Aspergillus flavus at 20 ug/ml by agar plate method; format: functional; summary of the method: as §2
[4] = system: Aspergillus niger; test: Antifungal activity against Aspergillus niger at 10 ug/ml by agar plate method; format: functional; summary of the method: as §2
[5] = system: Pseudomonas aeruginosa; test: Antibacterial activity against Pseudomonas aeruginosa at 10 ug/ml after 24 hrs by disk diffusion method; format: functional; settings: read-out: IZ; summary of the method: as §1
[6] = system: MCF7; test: Cytotoxicity against human MCF7 cells by MTT assay; format: functional, cell-based
Summary of the method: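 MCF-7 cells were kept at 37 °C, 5% CO2 in MEM with 10% FBS, then moved for four days to phenol red-free DMEM with 10% charcoal-stripped serum before testing. Cells were seeded at 1 × 10^4/well and exposed to compounds for 24, 48 and 72 h. MTT was added for 5 h at 37 °C, followed by DMSO solubilisation. Doxorubicin standard.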

[7] = system: Aspergillus niger; test: Antifungal activity against Aspergillus niger at 50 ug/ml by agar plate method; format: functional; summary of the method: as §2
[8] = system: Staphylococcus aureus; test: Antibacterial activity against Staphylococcus aureus at 10 ug/ml after 24 hrs by disk diffusion method; format: functional; settings: read-out: IZ; summary of the method: as §1
[9] = system: Aspergillus niger; test: Antifungal activity against Aspergillus niger at 20 ug/ml by agar plate method; format: functional; summary of the method: as §2
[10] = system: Aspergillus niger; test: Antifungal activity against Aspergillus niger at 100 ug/ml by agar plate method; format: functional; summary of the method: as §2
[11] = system: Aspergillus flavus; test: Antifungal activity against Aspergillus flavus at 50 ug/ml by agar plate method; format: functional; summary of the method: as §2
[12] = system: Aspergillus flavus; test: Antifungal activity against Aspergillus flavus at 10 ug/ml by agar plate method; format: functional; summary of the method: as §2

| SMILES | zone of inhibition at 10 µg/mL [1] [mm] | inhibition at 100 µg/mL [2] [%] | inhibition at 20 µg/mL [3] [%] | inhibition at 10 µg/mL [4] [%] | zone of inhibition at 10 µg/mL [5] [mm] | Activity [6] | inhibition at 50 µg/mL [7] [%] | zone of inhibition at 10 µg/mL [8] [mm] | inhibition at 20 µg/mL [9] [%] | inhibition at 100 µg/mL [10] [%] | inhibition at 50 µg/mL [11] [%] | inhibition at 10 µg/mL [12] [%] |
| --- | --- | --- | --- | --- | --- | --- | --- | --- | --- | --- | --- | --- |
| O=c1c2ccccc2nc(-c2ccccc2)n1Nc1nc(-c2ccccc2)nc2ccccc12 | > 14 | 96.7 | 83.3 | 30 | 10 | inactive | 60 | 6 | 40 | 75 | 93.3 | 76.7 |
| O=C(NCc1nc2ccccc2c(=O)n1Nc1nc(-c2ccccc2)nc2ccccc12)c1ccccc1 | 10 | 86.7 | 66.6 | 50 | 10 | Active | 75 | 10 | 60 | 90 | 76.7 | 60 |
| O=c1c2ccccc2nc(/C=C\c2ccccc2)n1Nc1nc(-c2ccccc2)nc2ccccc12 | 6 | 96.7 | 80 | 60 | 10 | Active | 90 | > 14 | 70 | 95 | 86.7 | 53.3 |
| O=C1c2ccccc2C(=O)N1Cc1nc2ccccc2c(=O)n1Nc1nc(-c2ccccc2)nc2ccccc12 | > 14 | 96.7 | 86.7 | 25 | > 14 | inactive | 75 | 6 | 70 | 85 | 86.7 | 83.3 |
